Assay results published in ChEMBL document CHEMBL1152580, “Toward establishing structure-activity relationships for oxygenated coumarins as differentiation inducers of promonocytic leukemic cells” (Bioorg Med Chem, 2009).
Active and inactive are the calls of the source. The calls are words filed in the database; no cut-off is given here.

Experiments:
U-937 [1] = assay: Growth inhibition of human U937 cells assessed as [3H]5-methyl thymidine incorporation after 48 hrs by liquid scintillation counting; type: functional, cell-based
Method in brief: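 Exponentially growing U-937 cells (10⁴ per well in RPMI 1640) exposed to coumarins up to 2.0 mM or 0.0001% (v/v) DMSO for 48 h. 0.5 µCi [³H]5-methyl thymidine added 12 h before the end. Cells harvested, incorporation read by liquid scintillation counting as % of DMSO control. IC50 from sigmoidal dose-response fit; quadruplicate, at least four independent experiments.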

U-937 [2] = assay: Cytotoxicity against human U937 cells after 48 hrs by trypan blue assay; type: functional; conditions: U-937, 48 h
Method in brief: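 U-937 cells in exponential growth seeded at 10⁵ cells/mL RPMI 1640, exposed to coumarin 0.15 µM to 2.0 mM or 0.0001% (v/v) DMSO vehicle for 48 h at 5% CO₂. Viable cells counted by trypan blue exclusion (0.4%, 5 min) in a hemocytometer. CC50 from sigmoidal dose-response fit; quadruplicate, at least four independent experiments.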

U-937 [3] = assay: Induction of human U937 cell differentiation assessed as increase in rhC5a-stimulated intracellular calcium at 50 uM after 2 days; type: functional, cell-based
Method in brief: (§1)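 CD88 read-out as C5a-evoked Ca²⁺ release: U-937 cells (1 × 10⁶/mL) treated 48 h with 5, 25 or 50 µM compound, 400 µM dbcAMP or 0.0001% DMSO. Loaded with 2 µM Fura 2-AM in BSS pH 7.5, 30 min, 37 °C, then 2 × 10⁶ cells/mL. F340/F380 (emission 505 nm) recorded for 8 min at 37 °C with rhC5a or ATP injection. Calibrated with Triton X-100/EGTA; ≥3 experiments.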

U-937 [4] = assay: Induction of human U937 cell differentiation assessed as expression of CD88 receptor at 50 uM after 2 days; type: functional, cell-based; method in brief: as §1
U-937 [5] = assay: Induction of human U937 cell differentiation assessed as expression of CD88 receptor at 5 uM after 2 days; type: functional, cell-based; method in brief: as §1
U-937 [6] = assay: Growth inhibition of human U937 cells assessed as cell proliferation after 72 hrs; type: functional, cell-based; conditions: TDE = time-dependent effect
Method in brief: (§2)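 U-937 cells seeded at 10⁵ cells/mL and treated with 25 or 50 µM compound, 400 µM dbcAMP (positive control) or 0.0001% (v/v) DMSO for up to 72 h (sampled at 24, 48, 72 h). Cell number counted on a Coulter Z-1, with density kept ≤1 × 10⁶ cells/mL. Expressed as % of DMSO control; n = 3.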

U-937 [7] = assay: Growth inhibition of human U937 cells assessed as proliferation at 50 uM after 72 hrs; type: functional; conditions: U-937, 72 h, read-out: Activity; method in brief: as §2
U-937 [8] = assay: Induction of human U937 cell differentiation assessed as burst oxidative capacity at 25 uM after 72 hrs by NBT reduction assay relative to control; type: functional, cell-based
Method in brief: (§3)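 NBT reduction: U-937 cells (2 × 10⁵/mL) treated 72 h with 25 or 50 µM compound, 1 µM ATRA (positive control) or 0.0001% (v/v) DMSO. Washed, then incubated in RPMI containing 1 mg/mL NBT and 1 µg/mL PMA for 30 min at 37 °C. Formazan dissolved in DMSO, A570 read relative to DMSO control (=1); n = 3.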

U-937 [9] = assay: Induction of human U937 cell differentiation assessed as expression of CD11b levels at 50 uM after 72 hrs relative to control; type: functional, cell-based
Method in brief: (§4)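 U-937 cells (2 × 10⁵/mL) treated 72 h with 25 or 50 µM compound, 400 µM dbcAMP (positive control) or 0.0001% (v/v) DMSO. Washed in PBS, stained with saturating PE anti-CD11b or isotype control, 4 °C, 30 min. Analysed by flow cytometry, ≥5000 events; CD11b relative to DMSO control (=1); n = 3.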

U-937 [10] = assay: Induction of human U937 cell differentiation assessed as increase in rhC5a-stimulated intracellular calcium at 25 uM after 2 days; type: functional, cell-based; method in brief: as §1
U-937 [11] = assay: Induction of human U937 cell differentiation assessed as expression of CD88 receptor at 25 uM after 2 days; type: functional, cell-based; method in brief: as §1
U-937 [12] = assay: Induction of human U937 cell differentiation assessed as burst oxidative capacity at 50 uM after 72 hrs by NBT reduction assay relative to control; type: functional, cell-based; method in brief: as §3
U-937 [13] = assay: Induction of human U937 cell differentiation assessed as expression of CD11b levels at 25 uM after 72 hrs relative to control; type: functional, cell-based; method in brief: as §4

Compound | IC50 (U-937 [1]) [µM] | CC50 (U-937 [2]) [µM] | also measured
COc1c2c(cc3ccc(=O)oc13)OCO2 | > 400 | > 2000 | –
CC(C)(O)C(O)COc1c2c(cc3oc(=O)ccc13)OCO2 (configuration not stated) | 192 | 420 | Activity (U-937 [3]): Active; Activity (U-937 [4]): Active; Activity (U-937 [5]): inactive; growth inhibition (GI) (U-937 [6]): tde; growth at 50 µM (U-937 [7]): 38%; Activity (U-937 [8]): Active; Activity (U-937 [9]): inactive
O=c1ccc2cc3c(cc2o1)OCO3 [AYAPIN] | > 400 | > 2000 | –
COc1cc(OC)c2ccc(=O)oc2c1OCC=C(C)C [ARTANIN] | 177 | 535 | –
COc1cc2oc(=O)ccc2c(OC)c1O [FRAXINOL] | > 400 | > 2000 | –
O=c1ccc2c(O)c3c(cc2o1)OCO3 | 255 | > 2000 | –
CC(C)=CCOc1cc2oc(=O)ccc2cc1O [PRENYLETIN] | > 400 | 820 | –
O=c1ccc2ccccc2o1 [COUMARIN] | > 400 | > 2000 | –
COc1cc2ccc(=O)oc2cc1OCC=C(C)C [PRENYLETIN 6-METHYL ETHER] | > 400 | 799 | –
COc1cc2oc(=O)ccc2c(OC)c1OC [5,6,7-TRIMETHOXYCOUMARIN] | 182 | 790 | –
CC(C)(Cl)C(O)COc1c2c(cc3oc(=O)ccc13)OCO2 (configuration not stated) | 227 | 567 | –
COc1c2c(c(OC)c3oc(=O)ccc13)OCO2 | > 400 | > 2000 | –
COC(C)(C)C(O)COc1c2c(cc3oc(=O)ccc13)OCO2 (configuration not stated) | 25.3 | 365 | Activity (U-937 [10]): Active; Activity (U-937 [3]): Active; Activity (U-937 [11]): Agonist; Activity (U-937 [4]): Active; Activity (U-937 [5]): inactive; growth inhibition (GI) (U-937 [6]): tde; growth at 50 µM (U-937 [7]): 62.5%; Activity (U-937 [8]): Active; Activity (U-937 [12]): Active; Activity (U-937 [13]): inactive; Activity (U-937 [9]): inactive
C=C(C)C(O)COc1cc2oc(=O)ccc2cc1OC (configuration not stated) | > 400 | 704 | –

Further lines, with some results ahead:

IC50 (U-937 [1]) [µM] | Compound | CC50 (U-937 [2]) [µM] | also measured
3.5 | CC(C)=CCOc1c2c(cc3oc(=O)ccc13)OCO2 | 266 | –
> 400 | COc1cc(OC)c2ccc(=O)oc2c1OC | > 2000 | –
> 400 | O=c1ccc2c(F)c3c(cc2o1)OCO3 | > 2000 | –
> 400 | CC1(C)OC1COc1c2c(cc3oc(=O)ccc13)OCO2 (configuration not stated) | 899 | –
> 400 | O=c1ccc2ccc3c(c2o1)OCO3 | > 2000 | –
> 400 | COc1cc(OC)c2ccc(=O)oc2c1O [LEPTODACTYLONE] | > 2000 | –
> 400 | O=c1ccc2c(Br)c3c(cc2o1)OCO3 | > 2000 | –
2.2 | COc1c2c(cc3oc(=O)ccc13)OCO2 | 252 | –
